Experimental data from different studies.
Compare with care: the assays were run in different laboratories.
Target: D(2) dopamine receptor (DRD2, Homo sapiens, UniProt P14416)

CS(=O)(=O)c1cc(C2(NC(=O)c3cncc4c3cnn4-c3ccc(F)cc3)CC2)ccn1 gave an inhibition of 6.62% (cell-free assay; 10 µM).
For O=C(CCCN1CCC(O)(c2ccc(Br)cc2)CC1)c1ccc(F)cc1, the koff was 0.00742 s⁻¹ (binding).
O=C1C2CCCN2C(=O)N1CCCCN1CCN(c2cccc(Cl)c2)CC1 (stereo not shown) gave an inhibition of 65.4% (enzyme activity; inhibitor; 10 µM).
C[C@H](c1ccnc(Nc2nc3ccc(-c4cc(N(C)C)ncn4)cc3[nH]2)c1)N1CCN(C(=O)CC(F)(F)F)CC1 has an inhibition of 5.66% (ligand displacement; 10 µM).
For O=C(CN1CCO[C@H](COc2cccnc2)C1)N1CCc2ccccc21, the inhibition was 9.9% (ligand displacement; radioligand; 10 µM).
With CC(=O)C1=C(C)N(c2cccc(C(F)(F)F)c2)C(=O)N[C@H]1c1ccc(C#N)nc1 the inhibition was -1.53% (ligand displacement; 10 µM).
For COc1ccccc1N1CCN(CCCCN2CCc3ccccc3C2=O)CC1, the inhibition was 97.5% (ligand displacement; radioligand; 10 µM).
O=C(NCCN1CCN(C(=O)c2ccccc2)CC1)C(=O)Nc1ccccc1 gave an inhibition of 6.4% (enzyme activity; inhibitor; 10 µM).
COc1ccc2c(c1)CN(CCCN1CCN(c3ccccc3OC)CC1)C2=O gave an inhibition of 82.1% (ligand displacement; radioligand; 10 µM).
CCOc1cc(N2C3COCC2CN(C(=O)[C@H]2C[C@H](O)CN2c2ccc(Cl)cc2)C3)ccc1Cl has an inhibition of 7.26% (cell-free assay; 10 µM).
With Cc1ccc(OC[C@@H]2CN(CCN3CCc4ccccc43)CCO2)cn1 the inhibition was 18.8% (ligand displacement; radioligand; 10 µM).
With O=C(CN1CCN(c2ccc(F)cc2)CC1)Nc1cc(Cl)cc(Cl)c1 the inhibition was 13.6% (enzyme activity; inhibitor; 10 µM).
For Cn1nc(C(=O)NCc2ccc(C(=O)O)cc2)cc1-c1ccc2[nH]ccc2c1, the inhibition was -14.4% (ligand displacement; 10 µM).
With FC(F)(F)c1cccc(-c2ccc(CNCCCN3CCOCC3)o2)c1 the inhibition was 48.3% (enzyme activity; inhibitor; 10 µM).
With Clc1cncc(OC[C@H]2CN(CCN3CCc4ccccc43)CCO2)c1 the inhibition was 37.8% (ligand displacement; radioligand; 10 µM).
The inhibition of O=C(c1ccccc1Cl)N1CCN(CCNc2cc(=O)oc3ccccc23)CC1 is reported as 31.2% (enzyme activity; inhibitor; 10 µM).
CNc1nc2cc(OCCCCN3CCN(c4cccc5ccc(C)nc45)CC3)ccc2s1 has an Emax of less than 20% (β-arrestin recruitment; agonist; HTLA).
COc1ccc(N2CCN(CC(O)COc3ccc(C(C)=O)cc3OC)CC2)cc1 (stereo not shown) gave an inhibition of 27.4% (enzyme activity; inhibitor; 10 µM).
For O=C1c2ccccc2CCN1CCCCN1CCN(c2ccccn2)CC1, the inhibition was 86.6% (ligand displacement; radioligand; 10 µM).
Cc1cc(NC(=O)c2cccc(S(F)(F)(F)(F)F)c2)cc(-n2ccn3nc(-c4cccnc4)cc23)c1 gave an inhibition of 12.3% (ligand displacement; radioligand; 10 µM).
With CCc1ccc(N2CCN(CC(O)COc3ccc(C(C)=O)cc3OC)CC2)cc1 (stereo not shown) the inhibition was 11.2% (enzyme activity; inhibitor; 10 µM).
For O=c1nc(-c2ccccn2)sc2ccccc12, the inhibition was 22.9% (ligand displacement; 10 µM).
Cc1cc(C)cc(NC(=O)CN2CCN(C(=O)c3ccco3)CC2)c1 has an inhibition of 8.3% (enzyme activity; inhibitor; 10 µM).
With COc1cccc(OC[C@H]2CN(CCN3CCc4ccccc43)CCO2)c1 the inhibition was 31.5% (ligand displacement; radioligand; 10 µM).
The inhibition of O=C(NCc1ncc(C(F)(F)F)cc1Cl)c1ccc2c(c1)C1(CCS(=O)(=O)CC1)[C@@H](C1CC1)N2S(=O)(=O)c1ccc(F)cc1 is reported as -8.4% (ligand displacement; 10 µM).
